Assay results as given in ChEMBL document CHEMBL4261550, “Triazolopyrimidines identified as reversible myeloperoxidase inhibitors” (Medchemcomm, 2017).

Key:
Eosinophil peroxidase = molecular target: T1, Eosinophil peroxidase (Homo sapiens, UniProt P11678); test: Inhibition of eosinophil peroxidase (unknown origin)assessed as reduction in H2O2-catalyzed 3-bromo tyrosine formation using tyrosine and potassium bromide preincubated for 10 mins followed by tyrosine/potassium bromide/H2O2 addition and measured after 15 mins by RP-UPLC analysis
T1 sequence (P11678 whole entry): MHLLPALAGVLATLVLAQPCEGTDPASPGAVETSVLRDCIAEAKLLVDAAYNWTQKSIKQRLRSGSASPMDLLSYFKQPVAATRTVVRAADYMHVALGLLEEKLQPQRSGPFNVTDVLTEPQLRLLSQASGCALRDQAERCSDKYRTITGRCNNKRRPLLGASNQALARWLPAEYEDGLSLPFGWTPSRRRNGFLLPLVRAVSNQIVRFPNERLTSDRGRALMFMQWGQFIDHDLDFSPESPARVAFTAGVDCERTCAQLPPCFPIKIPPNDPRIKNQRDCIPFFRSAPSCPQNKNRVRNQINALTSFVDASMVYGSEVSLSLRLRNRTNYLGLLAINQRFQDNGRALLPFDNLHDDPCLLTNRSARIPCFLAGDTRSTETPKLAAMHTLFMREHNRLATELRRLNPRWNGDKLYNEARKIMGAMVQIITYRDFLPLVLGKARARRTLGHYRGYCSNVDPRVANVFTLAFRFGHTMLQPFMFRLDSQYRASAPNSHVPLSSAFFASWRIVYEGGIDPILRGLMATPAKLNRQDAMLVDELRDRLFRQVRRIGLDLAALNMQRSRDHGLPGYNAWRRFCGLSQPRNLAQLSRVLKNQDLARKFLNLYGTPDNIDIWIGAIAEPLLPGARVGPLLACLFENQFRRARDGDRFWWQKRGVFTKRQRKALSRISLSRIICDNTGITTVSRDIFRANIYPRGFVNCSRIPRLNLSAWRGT
How it was run: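 Commercial EPX, purity ≥98%, 0.6 μM, in 100 mM KPi pH 7.4, preincubated with inhibitor 10 min at rt; then 400 μM tyrosine/1200 μM KBr mix, followed by 20 μM H2O2 (added solutions); 3-bromotyrosine quantified by reversed-phase LC, column 60 °C, MeOH/TFA gradient.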

Myeloperoxidase [1] = molecular target: T2, Myeloperoxidase (Homo sapiens, UniProt P05164); test: Inhibition of MPO in human neutrophils assessed as reduction in PMA-stimulated HOCl production incubated for 3 mins and measured for 25 mins by luminol reagent based luminescence assay
T2 sequence (P05164 whole entry): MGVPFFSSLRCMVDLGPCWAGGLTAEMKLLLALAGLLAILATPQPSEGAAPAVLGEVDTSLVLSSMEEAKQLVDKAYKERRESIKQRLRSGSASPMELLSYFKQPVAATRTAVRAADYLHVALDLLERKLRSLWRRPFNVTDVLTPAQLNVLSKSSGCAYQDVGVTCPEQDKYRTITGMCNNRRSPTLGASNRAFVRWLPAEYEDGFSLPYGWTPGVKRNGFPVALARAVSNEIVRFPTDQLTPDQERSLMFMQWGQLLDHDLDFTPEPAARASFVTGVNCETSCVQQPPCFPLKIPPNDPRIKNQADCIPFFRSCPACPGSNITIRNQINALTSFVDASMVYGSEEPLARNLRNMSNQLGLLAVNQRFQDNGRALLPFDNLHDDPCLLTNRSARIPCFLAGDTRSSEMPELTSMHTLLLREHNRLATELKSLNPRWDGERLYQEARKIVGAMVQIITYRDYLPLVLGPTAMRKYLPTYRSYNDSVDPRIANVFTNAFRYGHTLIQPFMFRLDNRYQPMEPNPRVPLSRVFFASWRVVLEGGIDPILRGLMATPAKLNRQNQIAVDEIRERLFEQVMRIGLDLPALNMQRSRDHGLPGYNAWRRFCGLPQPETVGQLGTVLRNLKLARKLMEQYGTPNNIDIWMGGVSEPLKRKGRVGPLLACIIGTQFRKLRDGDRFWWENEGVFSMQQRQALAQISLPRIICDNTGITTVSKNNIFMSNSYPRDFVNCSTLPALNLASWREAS
How it was run: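 Neutrophils from healthy donors isolated by dextran sedimentation then Ficoll-Paque, resuspended in HBSS; 1.106 cells/mL stimulated with 100 nM PMA; inhibitor 22 μM down to 1 nM (1:3, 10 doses) in 10% ethanol/50% PEG/40% water, 3 min at rt; luminol 100 μM final, read 25 min at 37 °C; rate taken from initial linear region.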

Homo sapiens [2] = organism: Homo sapiens; test: Selectivity ratio of IC50 for recombinant human LPO isoform-1 (26 to 712 residues) expressed in baculovirus infected insect cells to IC50 for human MPO
How it was run: (§1)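 LPO isoform 1 residues 26–712, baculovirus/T. ni expressed, purified by cation exchange, hydrophobic interaction and size exclusion; 2.0 nM in 100 mM KPi pH 7.4, 10 min rt preincubation with inhibitor; then 400 μM KI/240 μM 3-iodotyrosine mix and 20 μM H2O2 (added solutions); 3,5-iodotyrosine formation monitored.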

Myeloperoxidase [3] = molecular target: T2, Myeloperoxidase; test: (§2) Inhibition of human MPO assessed as reduction in enzyme-mediated chlorination by measuring reduction in HOCl formation preincubated for 10 mins followed by H2O2/NaCl addition and measured at 30 secs time interval for 5 mins by APF dye based fluorescence assay
[4] = Redox activity assessed as conversion of resazurin reagent to resorufin at 10 uM after 30 mins by fluorescence assay relative to control; format: physicochemical; settings: 0.5 h
How it was run: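 Redox counterscreen: compound 10 μM final incubated with 5 μM resazurin reagent (final) 30 min; fluorescence intensity read; normalized to a reactive styrylpyrimidotriazinedione standard at 10 μM as 100%.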

Homo sapiens [5] = organism: Homo sapiens; test: Selectivity ratio of IC50 for recombinant human C-terminal His6-tagged TPO (15 to 839 residues) expressed in baculovirus infected insect cells to IC50 for human MPO
How it was run: as §1, with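 “TPO” for “LPO isoform 1”, “15–839 with C-terminal His6,” for “26–712,”, “Ni affinity, anion exchange” for “cation exchange, hydrophobic interaction”, “4.0” for “2.0”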

Myeloperoxidase [6] = molecular target: T2, Myeloperoxidase; test: Inhibition of human MPO assessed as reduction in enzyme-mediated chlorination by measuring reduction in HOCl formation in presence of H2O2/NaCl measured at 30 secs time interval for 5 mins by APF dye based fluorescence assay
MPO, mouse = MPO, mouse (Mus musculus, UniProt P11247); test: as §2, with “mouse C-terminal His10 tagged” for “human”, “MPO (Met16 to Thr718 residues)” for “MPO”
[7] = molecular target: T3, Myeloperoxidase (Homo sapiens) (UniProt P05164); test: Inhibition of human MPO assessed as reduction in enzyme-mediated chlorination by measuring reduction in HOCl formation at 10 uM preincubated for 10 mins followed by H2O2/NaCl addition and measured at 30 secs time interval for 5 mins by APF dye based fluorescence assay relative to control
T3 sequence (whole entry): T2 sequence (P05164 whole entry)
How it was run: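 HTS APF chlorination, 1536-well: 1.75 nM human MPO with 20 μM H2O2 final, compound 10 μM final, preincubated 10 min; APF reagent added, fluorescence 485/535 nm read every 30 s for 5 min; slope normalized to DMSO (0%) and no-MPO wells (100% inhibition).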

Chain of MPO, mouse (P11247 whole entry, looked up): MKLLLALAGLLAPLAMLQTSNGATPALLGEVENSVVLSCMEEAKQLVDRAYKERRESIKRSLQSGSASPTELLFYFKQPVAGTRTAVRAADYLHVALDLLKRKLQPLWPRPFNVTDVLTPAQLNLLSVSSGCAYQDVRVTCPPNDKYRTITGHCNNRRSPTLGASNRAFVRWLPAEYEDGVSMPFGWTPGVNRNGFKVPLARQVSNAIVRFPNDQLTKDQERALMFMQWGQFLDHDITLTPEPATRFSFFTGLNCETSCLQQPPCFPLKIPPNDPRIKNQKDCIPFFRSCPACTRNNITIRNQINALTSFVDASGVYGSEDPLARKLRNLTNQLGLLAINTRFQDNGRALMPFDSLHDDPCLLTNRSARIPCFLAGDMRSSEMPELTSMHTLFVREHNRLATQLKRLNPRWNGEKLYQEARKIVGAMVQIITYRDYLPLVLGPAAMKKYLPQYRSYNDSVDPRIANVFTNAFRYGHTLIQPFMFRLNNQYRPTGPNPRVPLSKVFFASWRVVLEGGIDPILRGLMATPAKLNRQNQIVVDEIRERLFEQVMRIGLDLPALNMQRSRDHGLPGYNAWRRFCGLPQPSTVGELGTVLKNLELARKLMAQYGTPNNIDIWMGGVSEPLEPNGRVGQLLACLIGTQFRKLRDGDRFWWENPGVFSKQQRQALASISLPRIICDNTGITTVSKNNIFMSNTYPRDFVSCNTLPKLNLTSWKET

Row | Structure (SMILES) | IC50 (Eosinophil peroxidase) [nM] | IC50 (Myeloperoxidase [1]) [nM] | Ratio IC50 (Homo sapiens [2]) | IC50 (Myeloperoxidase [3]) [nM] | Activity [4] | Ratio IC50 (Homo sapiens [5]) | IC50 (Myeloperoxidase [6]) [nM] | IC50 (MPO, mouse) [nM] | inhibition [7] [%]
1 | Nc1ccc(Oc2cc(Cl)c(Cl)cc2Cl)cn1 | 160 | 1700 | > 10 | 360 | Not Active | > 10 | 320 | 230 | 30
2 | Nc1nc(OCc2ccccc2)c2[nH]nnc2n1 | 15 | 5000 | > 10 | 110 | Not Active | > 10 | 84 | 81 | 30
